# Screening data deposited in PubChem BioAssay by several laboratories.
# Most compounds without a hit are left out; they make up all but 2.6% or so of the library.
# ABHD5-PLIN5 inh = ABHD5-PLIN5 protein interaction inhibition. Q00G26+Q8WTS1. Split G. princeps luciferase complementation, luminescence, 4 h. inhibition, % at 4 µM. 360,000 tested, 0.78% active. AID 602281;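 active = inhibition above the mean inhibition across every tested compound plus 3 SD, cut at about 22% in these data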;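 note: 0% = DMSO only wells and the 100% control is not disclosed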
# core dimer inh = blocks dimerization of HCV core protein | AID 1899 | TR-FRET GST/Flag-core106 dimerization, 1536-well | inhibition, % at 5 µM | 300,000 tested, 0.33% active;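 active = inhibition above the mean of all tested compounds plus 3 SD, set per screening campaign, cut at about 45% in these data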
#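 Assay system: GST-tagged and Flag-tagged HCV core protein residues 1-106 / Times: compound-protein-antibody incubation 4 h at 22.5 °C / Signal: time-resolved FRET, ex 340 nm, em 617 and 671 nm / Evaluation: % inhibition based on acceptor/donor emission ratio / Benchmarks: wells lacking GST-core106 and wells with excess unlabelled core106 / Repeats: singlicate, one well per compound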
# NadD block = blocks S. aureus nicotinate mononucleotide adenylyltransferase. purified NadD enzyme, colorimetric absorbance read-out. AID 602399. inhibition, % at 20 µM. 360,000 tested, 0.78% active; in the data active = inhibition above about 26%
# rCAG binder-1 = binds r(CAG) RNA repeats; 370,000 tested, 1.3% active; r(CAG) RNA repeat, TO-PRO-1 dye displacement fluorescence; inhibition, % at 3 µM;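 active = inhibition above the plate cutoff, the mean of all test compounds on that plate plus 3 SD, cut at about 35% in these data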;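 note: 0% = DMSO alone and 100% = 100 µM mitoxantrone as full dye displacement; higher means more dye released from RNA so lower well fluorescence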
# rCAG binder conf = r(CAG) RNA repeat binding, confirmation; shares compounds with rCAG binder-1; TO-PRO-1 dye displacement fluorescence; inhibition, % at 3 µM; 4,300 tested, 70% active;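 active = inhibition above a per-plate cutoff, the mean inhibition of sample wells plus 3 SD, cut at about 35% in these data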;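 note: loss of TO-PRO-1 fluorescence as compound displaces dye from 1x1 AA loop RNA; 0% = DMSO only wells and 100% = 100 µM mitoxantrone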
# dCAG dye counter = disrupts DNA CAG TO-PRO-1 complex, flagging rCAG hits; d(CAG) DNA oligo TO-PRO-1 dye displacement, fluorescence; shares compounds with rCAG binder-1; 4,300 tested, 94% active; inhibition, % at 3 µM;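 active = inhibition above its plate's cutoff, the mean test-well inhibition plus 3 SD, cut at about 4.8% in these data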;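 note: 0% = DNA dye mix with DMSO and 100% = 100 µM mitoxantrone; hits displace the dye from DNA and so lower well fluorescence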
# DNA CAG DR = DNA CAG dye complex inhibition, dose response counter-screen; shares compounds with rCAG binder-1; DNA CAG/GTC duplex TO-PRO-1 dye displacement fluorescence; IC50, µM; 250 tested, 20% active; AID 686960; in the data active = IC50 below about 10 µM
# dCAG DNA bind = inhibits DNA CAG/GTC TO-PRO-1 complex, rCAG binder counter-screen | shares compounds with rCAG binder-1 | d(CAG) DNA duplex TO-PRO-1 dye displacement, fluorescence | IC50, µM | 30 tested, 80% active | AID 720649
# rCAG binder-2 = molecules binding r(CAG) RNA repeats, late stage dose response; shares compounds with rCAG binder-1; r(CAG) RNA TO-PRO-1 dye displacement, fluorescence; IC50, µM; 30 tested, 100% active
# * = called active by the depositor; i = inactive; x = no result given. Unless noted, the rule behind the calls is not given here.
SMILES,ABHD5-PLIN5 inh,core dimer inh,NadD block,rCAG binder-1,rCAG binder conf,dCAG dye counter,others
CC(=O)N1c2ccccc2C(=O)NCC1C(=O)NC(C)(C)C (configuration not stated),x,x,x,1,x,x,
COc1ccc(NS(=O)(=O)c2ccc(O)c(C(=O)OCC(=O)Nc3ccc4c(c3)OCCO4)c2)cc1,5,7,6,38*,28,11*,
COc1cc(/C=C2\S/C(=N/S(=O)(=O)Cc3ccccc3)NC2=O)c([N+](=O)[O-])cc1OC,4,-4,3,78*,71*,33*,
CC(C)N=c1scc(-c2ccco2)n1/N=C/c1ccc(O)c(O)c1,-4,-2,2,20,x,x,
Cc1ccc(S(=O)(=O)N2[C@@H](c3ccccc3)C(C(=O)O)=CC[C@H]2c2ccc(Cl)cc2)cc1,-5,19,7,58*,72*,34*,DNA CAG DR=i
COc1ccc(CC(=O)Nc2ccc(C(=O)Nc3ccccc3C(=O)O)cc2)cc1OC,2,-11,-4,59*,42*,9.9*,
Cc1ccc2c(c1)C1CS(=O)(=O)N(Cc3ccccc3)CN1C2 (configuration not stated),x,x,x,2,x,x,
N#CCC[C@H]1CC[C@]2(CCCN(Cc3ccccc3)C2)O1,x,x,x,1,x,x,
CCCCNC(=O)C[C@@H]1C(=O)N2CCCC3=C2[C@@]1(C(=O)OC)CCCC3,x,x,x,2,x,x,
COc1cc(/C=C2/S/C(=N/S(=O)(=O)c3ccccc3)NC2=O)c([N+](=O)[O-])cc1OC,2,-8,7,78*,77*,41*,
Cc1ccc(S(=O)(=O)Nc2nc(-c3ccc(F)cc3)cs2)cc1,-2,6,-3,62*,56*,15*,
CCc1cc2c(nc1CC)CCCN2S(=O)(=O)c1c(C)noc1C,x,x,x,1,x,x,
O=C(CCCN1C(=O)/C(=C/c2ccco2)SC1=S)Nc1cccc(C(=O)O)c1,12,2,-5,68*,45*,17*,
Cc1ccc2sc(NNC(=O)C3COc4ccccc4O3)nc2c1C (configuration not stated),-19,1,0,11,x,x,
CCOc1ccc(-n2c(SCC(=O)Nc3ccc(S(=O)(=O)Nc4nccs4)cc3)nnc2-c2ccccc2)cc1,x,x,x,80*,72*,38*,
O=C(O)COc1ccc(NC(=O)c2ccc3c(c2)C(=O)N(Cc2ccccc2)C3=O)cc1,-12,-3,-4,47*,28,6.2*,
N#Cc1c(-c2cccc(Br)c2)cc(-c2ccco2)[nH]c1=O,8,22,13,51*,45*,16*,
CCc1cc2c(nc1CC)CCCN2C,x,x,x,2,x,x,
COC(=O)C1CN(Cc2ccc(OC)cc2)CCS(=O)(=O)N1Cc1ccc(OC)cc1 (configuration not stated),x,x,x,5,x,x,
Cc1cc(NS(=O)(=O)c2ccc(NC(=O)/C=C/c3ccccc3Cl)cc2)no1,-3,10,0,71*,56*,23*,
CCC[C@@H](CN1CCC[C@H]1CN1C(N)=NC[C@H]1CC(C)C)N1C[C@@H]([C@H](C)CC)N(CCc2ccc(Cl)c(Cl)c2)C1=N,20,x,6,9,x,x,
O=C(O)/C(=C\c1cccc(F)c1)c1ccc(S(=O)(=O)N2CCCCC2)s1,3,15,-3,35,x,x,
CCOC(=O)c1sc2nc(C)cc(-c3ccccc3)c2c1N,-14,-21,0,-1,x,x,
O=C(O)c1ccc(NS(=O)(=O)c2cccc(C(=O)Nc3ccc(Br)cc3)c2)cc1,-2,10,-2,13,x,x,
N#Cc1ccc(C2=NC(C(F)(F)F)(C(F)(F)F)c3c(n(Cc4ccco4)c(=O)[nH]c3=O)N2)cc1,5,7,2,36*,37*,7.1*,DNA CAG DR=>30;dCAG DNA bind=i;rCAG binder-2=3.6*
SMILES,ABHD5-PLIN5 inh,core dimer inh,NadD block,rCAG binder-1,rCAG binder conf,dCAG dye counter,others
COc1cccc(-c2csc(NC(=O)Nc3ccccc3)n2)c1,6,-6,-7,54*,29,25*,
CC1(C(=O)NS(=O)(=O)c2ccc(Cl)cc2)CCN1C(=O)Cc1ccc(-c2ccccc2)cc1 (configuration not stated),-4,x,3,66*,64*,23*,
CC1=C(C(=O)N2CCCCCC2)CC(CC(=O)NCCCN(C)C)C(=O)N1CCCN1CCCC1=O (configuration not stated),4,x,-2,3,x,x,
CCN(CC)C(=O)CC[C@H]1CC[C@]2(CCCN(Cc3cccs3)C2)O1,x,x,x,-2,x,x,
CCOC(=O)CCCCCC(=O)Nc1ccc2c(c1)C(=O)N([C@@H](C)CO)C[C@H](C)[C@H](CN(C)C(=O)c1ccccc1)OCCCC[C@H](C)O2,-7,x,1,-2,x,x,
COC(=O)c1c(NS(=O)(=O)c2ccc3ccccc3c2)sc2c1CCCC2,2,16,8,44*,70*,32*,DNA CAG DR=i;dCAG DNA bind=2.9*;rCAG binder-2=1*
CCn1c(C)cc(/C=C2\NC(=O)N(CC(=O)Nc3ccc(F)cc3)C2=O)c1C,2,-4,11,9,x,x,
O=C(NCC1CCCO1)c1onc(CSc2cccc3ccccc23)c1C(=O)O (configuration not stated),2,1,-6,42*,40*,6.2*,
COc1ccc(C2CC(c3ccccc3)=NN2c2ccc(S(N)(=O)=O)cc2)cc1OC (configuration not stated),4,6,7,10,x,x,
N#Cc1c(SCC(=O)Nc2ccccc2C(F)(F)F)sc2c(O)cc(=O)[nH]c12,-1,-18,2,50*,15,6.3*,
N#Cc1c(SCC(=O)Nc2nccs2)sc2c(O)cc(=O)[nH]c12,2,-33,11,71*,52*,24*,
O=C(CC[C@H]1O[C@@H](n2ccc(=O)[nH]c2=O)[C@H](O)[C@@H]1O)N[C@H](Cc1ccccc1)C(=O)NCc1ccc2c(c1)OCO2,-8,x,-9,4,x,x,
COc1ccc(-c2cc(=O)oc3cc(OC(C)C(=O)NC(Cc4c[nH]c5ccc(O)cc45)C(=O)O)ccc23)cc1 (configuration not stated),6,-10,-4,44*,43*,13*,
O=c1cc(-c2ccccc2)[nH]n1-c1nc2ccccc2[nH]1,-1,-8,-3,65*,16,9.1*,
Cc1ccc(NC(=O)CSc2nnc(-c3cccnc3)n2-c2ccc(C)cc2)cc1,2,0,4,-1,x,x,
COc1cccc(C(=O)/C=C/Nc2ccc(S(=O)(=O)Nc3cc(OC)nc(OC)n3)cc2)c1,3,12,8,45*,54*,19*,
O=C(Nc1ccc(F)cc1)Nc1nnc(Cc2ccccc2)s1,-2,7,-5,42*,14,15*,
CCOC(=O)C1=NN(C(=O)Nc2cccc(C(F)(F)F)c2)C2C(=O)N(c3cccc(C(F)(F)F)c3)C(=O)C12 (configuration not stated),1,16,8,83*,23,5.8*,
COc1ccc(CCNC(=O)c2ccc3c(c2)ncn3C2CCCCC2)cc1,x,x,x,3,x,x,
